Source: PubChem (several laboratories)
Compounds with a hit are over-represented: about 6.8% of the library has one in this group of screens.
HSF1 inhib – HSF1 inhibitors in luciferase reporter cells, primary screen, cell-based, NIH3T3, luminescence; NIH3T3-HGL HSE-luciferase, MG132-induced, luminescence 8 h; active compounds read low; activity change, negative = inhibition, % at 7.5 µM (by protocol); actives 0.77% (n = 300,000); AID 2098, 2009;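 active means more than half of replicate wells show activity change below -50%, luminescence cut by over half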;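 further: luciferase reports HSF-1 transcriptional activity via heat shock element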
AI-2 QS mod – Vibrio harveyi AI-2 quorum sensing modulators, primary screen, JMH597 strain, luminescence/OD600 ratio; Vibrio harveyi JMH597 AI-2 luminescence/OD600 ratio, 9 h; active compounds read low; strain lacks LuxN and CqsS sensors; 0 = neutral-control median; activity change, % at 7.5 µM; actives 0.4% (n = 300,000); AID 2094, 2009; in the data active means activity change below about -75%, passing the limit was not always enough;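 further: luminescence divided by OD600 gain over 9 h not by final OD600 alone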
HCV core dimer – inhibitors of HCV core protein dimerization, primary screen, biochemical, TR-FRET, high-throughput. TR-FRET GST/Flag-core106 dimerization, 1536-well. inhibition, % at 5 µM. actives 0.33% (n = 300,000). AID 1899, 2009;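 active means inhibition above the mean of all tested compounds plus 3 SD, set per screening campaign, cut at about 45% in these data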
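Material: GST/Flag-tagged HCV core106 proteins. Incubation: 4 h, 22.5 °C incubation. Read-out basis: inhibition (%) from 671 over 617 nm ratio. Measured by: TR-FRET, excitation 340 nm, emission 617 and 671 nm.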
HSF-1 act – HSF-1 activators, primary screen, NIH3T3-HGL cells, MG132 stress, luminescence, single point. NIH3T3-HGL HSF-1 luciferase reporter, 8 h; 100% = twice DMSO control signal. activation, % at 9 µM. actives 1.7% (n = 300,000);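 active means mean replicate activation of at least 50% with a set share of replicates each reaching 50%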
PHOSPHO1 inh – PubChem AID 1565. Phosphoethanolamine/phosphocholine phosphatase (Homo sapiens), Q8TCT1. recombinant PHOSPHO1, absorbance phosphatase assay. inhibition, % at 13.3 µM. actives 1.1% (n = 290,000); in the data active means inhibition above about 60%
Target sequence (Q8TCT1 whole entry, looked up): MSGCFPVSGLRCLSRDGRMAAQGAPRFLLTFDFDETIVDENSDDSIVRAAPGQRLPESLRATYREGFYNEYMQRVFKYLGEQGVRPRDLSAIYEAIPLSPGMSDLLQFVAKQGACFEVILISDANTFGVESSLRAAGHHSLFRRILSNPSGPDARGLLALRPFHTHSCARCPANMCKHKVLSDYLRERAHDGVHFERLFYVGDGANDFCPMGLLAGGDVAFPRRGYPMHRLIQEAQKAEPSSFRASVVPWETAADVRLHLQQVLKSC
ALR inh – inhibitors of human ALR sulfhydryl oxidase, primary screen, biochemical, H2O2 detection, HRP-luminol luminescence, single point. FAD-linked sulfhydryl oxidase ALR (Homo sapiens), P55789. purified ALR, DTT oxidation. inhibition, % (test concentration not listed). actives 3.8% (n = 290,000);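 active means mean replicate inhibition above about 79%, with every replicate also reaching it, limit read from the data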
Target sequence (P55789 whole entry, looked up): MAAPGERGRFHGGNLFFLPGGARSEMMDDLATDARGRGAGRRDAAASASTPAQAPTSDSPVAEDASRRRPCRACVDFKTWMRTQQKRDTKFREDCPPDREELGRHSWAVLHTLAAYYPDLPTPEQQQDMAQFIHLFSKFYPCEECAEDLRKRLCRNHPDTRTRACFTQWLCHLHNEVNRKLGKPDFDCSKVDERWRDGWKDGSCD
Each line names hits and unclear results; the compound was inactive in the other large screens; ! = repeats disagree.

Cn1c(=O)c2cc(S(=O)(=O)NCCC(=O)NCCc3ccc(Cl)cc3)ccc2n(C)c1=O	ALR inh 98
O=c1oc2ccccc2cc1-c1csc(NN=C2CCCC2)n1	ALR inh 98
COc1ccc(/C=N/NC(=O)c2nc(Cl)c(Cl)c(N)c2Cl)cc1COc1ccc(F)cc1F	HCV core dimer 53 (no result: ALR inh)
O=C(O)CCc1ccc(-c2cccs2)n1NC(=O)c1ccc(Cl)cc1	ALR inh 98
COc1ccc(CC(NC(C)=O)C(=O)NC2CCN(C(=O)c3ccccc3F)CC2)cc1 (stereo not given)	none
c1ccc(-c2cn3c(n2)-c2ccccc2C3)cc1	ALR inh 95
CC(=O)Nc1ccc(SCC(=O)Nc2ccc3c(c2)OCCO3)cc1	ALR inh 98 (no result: HSF1 inhib, AI-2 QS mod, HCV core dimer, HSF-1 act, PHOSPHO1 inh)
c1ccc2c3c([nH]c2c1)CCNC3	HSF-1 act 162
COc1cc(/C=N/OCC(=O)Nc2cc(C)cc(C)c2)ccc1OCc1ccc(Cl)cc1	HSF-1 act 71
COc1ccc(CC(=O)OCC(=O)Nc2ccc(C(=O)Nc3ccc(OC)cc3)cc2)cc1	none
O=[N+]([O-])c1cc(C(F)(F)F)cc([N+](=O)[O-])c1Sc1n[nH]c(C(F)(F)F)n1	none
COc1ccc(CCNC(=O)CSc2ccc(-c3ccncc3)nn2)cc1	none
CSc1nsc(SCC(=O)Nc2nc3ccc(C)cc3s2)n1	none
O=C(NCc1cccs1)Nc1cccs1	PHOSPHO1 inh 68
O=C(COC(=O)c1ccc(Br)o1)Nc1ncc([N+](=O)[O-])s1	ALR inh 97 (no result: HSF1 inhib, AI-2 QS mod, HCV core dimer, HSF-1 act, PHOSPHO1 inh)
O=C(CNC(=O)c1ccco1)Nc1ccc(N2CCCCCC2)cc1	ALR inh 98 (no result: HSF1 inhib, AI-2 QS mod, HCV core dimer, HSF-1 act, PHOSPHO1 inh)
COc1cc(NC(C)CCc2ccccc2)cc(OC)c1OC (stereo not given)	ALR inh 87.9
CCOc1ccc(-n2ccnc(SCC(=O)Nc3ccc(CC)cc3)c2=O)cc1	ALR inh 98.6 (no result: PHOSPHO1 inh)
COC(=O)C1=NN(C(=O)c2ccc(C)cc2)C(O)(c2ccc(Cl)cc2)C1 (stereo not given)	HSF-1 act 147.4
COCc1cc(CN2CCN(CCc3ccccc3)C(CCO)C2)ccc1OC (stereo not given)	HSF-1 act 190 (no result: PHOSPHO1 inh)
O=C(COc1cccnc1[N+](=O)[O-])N1CCc2ccccc2C1	PHOSPHO1 inh 60.9
Cc1cccc(NC(=S)NCc2ccccn2)c1	none
CC(=O)N1CCN(Cc2nc3cc([N+](=O)[O-])ccc3n2C)CC1	none (no result: PHOSPHO1 inh)
S=c1[nH]nc(-c2cccnc2)n1-c1ccccc1	none
COc1ccc(C)cc1NC(=O)c1cccc(C(=O)Nc2cc(C)ccc2OC)c1	none
CCC(=O)Nc1ccc(C(=O)CSc2nnc(-c3ccc(NS(=O)(=O)CC)cc3)o2)cc1OC	none
COc1cc(/C=C2/CCC/C(=C\c3cc(O)c(OC)c(Cl)c3)C2=O)cc(Cl)c1O	HCV core dimer 50, HSF-1 act 204
Cc1ccsc1/C=N/NC(=O)Cc1ccc(Cl)cc1	none
O=C(CC1CC2CCC1C2)OCC(=O)c1c[nH]c2ccccc12 (stereo not given)	AI-2 QS mod -84
Cn1cccc1C(=O)OCc1ccc(F)cc1	none
COc1ccc(N/C(=N/c2nc(C)cc(C)n2)NC(=O)c2ccccc2)cc1	none
CCOc1ccc(C(=O)CCC(=O)NNC(=O)CCN2CCN(c3ccccc3)CC2)cc1	ALR inh 95 (no result: HSF1 inhib, AI-2 QS mod, HCV core dimer, HSF-1 act, PHOSPHO1 inh)
CC(C)(C)c1ccc(S(=O)(=O)N2CCc3nc4ccccc4c(C(=O)O)c3C2)cc1	none
COc1cc(/C(C)=N/N2CCN(Cc3ccc(C)cc3)CC2)ccc1O	ALR inh 89.2
COc1cccc2[nH]c(C(=O)NCC3CCCO3)cc12 (stereo not given)	none
